Measured values collected from several papers.
Each line is one published result; the experiments were not run side by side.
CDK6: Cyclin-dependent kinase 6 (CDK6, Homo sapiens, UniProt Q00534)
CDK6 with cyclin D1: Cyclin-dependent kinase 6, with cyclin D1 (CDK6, Homo sapiens, UniProt Q00534)
CDK6 with cyclin D3: Cyclin-dependent kinase 6, with cyclin D3 (CDK6, Homo sapiens, UniProt Q00534)

With `Nc1nc(Nc2ccc(S(N)(=O)=O)cc2)sc1C(=O)c1ccccc1[N+](=O)[O-]` the inhibition was 85% (CDK6; enzyme activity; inhibitor; 0.1 µM).
For `CC(C)(O)[C@H]1CC[C@H](Nc2ccc3ncc(-c4cccc(C(F)(F)F)c4)n3n2)CC1`, the remaining activity was 101% (CDK6 with cyclin D1; enzyme activity; inhibitor; 1 µM).
With `CCN(CC)CCNC(=O)c1c(C)[nH]c(/C=C2\C(=O)Nc3ccc(F)cc32)c1C` the inhibition was 13% (CDK6 with cyclin D3; enzyme activity; inhibitor; 0.3 µM).
With `Cc1cnc(NC2CCOCC2)nc1-n1cnc(C(=O)NC(CN)c2cc(F)cc(Cl)c2)c1` (centres unmarked) the remaining activity was 31% (CDK6 with cyclin D3; enzyme activity; inhibitor; radiometric; 1 µM).
`Cc1cc(NC(=O)c2cccc3cc(-c4cccc5[nH]nc(N)c45)ccc23)ccc1F` gave an activity vs control of 94% (CDK6 with cyclin D3; enzyme activity; inhibitor; 0.1 µM).
The remaining activity of `O=C(Nc1cnn(-c2csc(C(=O)NC3COC3)c2)c1)Nc1ccccc1Cl` is reported as 114% (CDK6 with cyclin D3; enzyme activity; inhibitor; 5 µM).
`O=C1NC(=O)c2cc(Nc3ccc(F)cc3)c(Nc3ccc(F)cc3)cc21` gave a remaining signal of 99% (CDK6 with cyclin D1; cell-free assay; 0.5 µM).
`Cn1cnc(Br)c1C1=CN(c2ncnc3[nH]cnc23)CCS1` has an inhibition of 40.4% (CDK6; enzyme activity; inhibitor; radiometric; 2 µM).
For `N#CCCc1ccc2c(c1)-c1[nH]c3ccc([N+](=O)[O-])cc3c1CC(=O)N2`, the remaining signal was 26% (CDK6 with cyclin D3; cell-free assay; 0.5 µM).
`CNC(=O)c1cc(Oc2ccc(NC(=O)Nc3ccc(Cl)c(C(F)(F)F)c3)cc2)ccn1` has an inhibition of -11% (CDK6 with cyclin D3; enzyme activity; inhibitor; 0.3 µM).
The remaining signal of `O=C1Nc2ccc(Cl)cc2C1=Cc1cc(Cl)c(O)c(Cl)c1` is reported as 97% (CDK6 with cyclin D1; cell-free assay; 0.5 µM).
With `Cc1ccc(NC(=O)c2ccc(C)c(C(F)(F)F)c2)cc1C#Cc1nn(C2CCC(O)CC2)c2ncnc(N)c12` (centres unmarked) the remaining signal was 120% (CDK6 with cyclin D3; cell-free assay; 10 µM).
With `CC(C)(C)c1nc2c(s1)c1nc(N)ncc1c1ccc(NS(=O)(=O)c3c(F)cccc3F)c(F)c12` the remaining activity was 97% (CDK6 with cyclin D3; enzyme activity; inhibitor; radiometric; 1 µM).
The remaining activity of `O=C(Nc1cnn(-c2csc(C(=O)NC3COC3)c2)c1)Nc1c(F)cccc1Cl` is reported as 92.6% (CDK6 with cyclin D3; enzyme activity; inhibitor; 5 µM).
For `CC(C)c1ccc(NC(=O)c2cccs2)c(-c2nc3ccccc3[nH]c2=O)c1`, the activity vs control was 114% (CDK6 with cyclin D3; enzyme activity; inhibitor; 1 µM).
For `CC(C)(C)c1nc(-c2cccc(NS(=O)(=O)c3c(F)cccc3F)c2F)c(-c2ccnc(N)n2)s1`, the remaining activity was 104% (CDK6 with cyclin D1; enzyme activity; inhibitor; radiometric; 1 µM).
With `Cc1ccc(Nc2nccc(N(C)c3ccc4c(C)n(C)nc4c3)n2)cc1S(N)(=O)=O` the inhibition was 38% (CDK6 with cyclin D3; enzyme activity; inhibitor; 10 µM).
